Measurements taken from ChEMBL document CHEMBL3044709, “Antimicrobial furostanol saponins from the seeds of Capsicum annuum L. var. acuminatum” (2002).
In brackets after ≈: the same amount, converted by molar mass.

Assays:
Assay type in all cases: functional
[1] = tested on: Staphylococcus aureus; assay: Antimicrobial activity against Staphylococcus aureus subsp. aureus DSM 346 after 48 hr by agar dilution method; details: DSM 346, 48 h
In short: (§1)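 Agar dilution on standard plate count agar: 0.5 mL of a 2-fold serial dilution of sample mixed into 9.5 mL medium, poured into Petri dishes, organism streaked on the surface. Incubated at 28 °C (36 and 48 h). MIC is the lowest tested concentration with no visible growth.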

[2] = tested on: Lacticaseibacillus rhamnosus; assay: Antimicrobial activity against Lactobacillus rhamnosus DSM 20021 after 48 hr by agar dilution method; details: DSM 20021, 48 h; in short: as §1
[3] = tested on: Hanseniaspora guilliermondii; assay: Antimicrobial activity against Hanseniaspora guilliermondii CBS 465 after 48 hr by agar dilution method; details: CBS 465, 48 h
In short: (§2)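 Yeast peptone dextrose agar plates, each holding a 2-fold serial dilution of sample (0.5 mL into 9.5 mL medium). Yeast streaked onto the plates and incubated at 28 °C, read at 36 and 48 h. MIC is the lowest concentration tested showing no growth.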

[4] = tested on: Trichoderma viride; assay: Antimicrobial activity against Hypocrea rufa ATCC 28020 after 48 hr by agar dilution method; details: ATCC 28020, 48 h
In short: (§3)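 Fungi tested by agar dilution in malt agar. Serial 2-fold sample dilutions (0.5 mL) were mixed with 9.5 mL medium and plated, then streaked with the organism. Incubation at 28 °C for 36 and 48 h. MIC is the lowest tested concentration without growth.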

[5] = tested on: Pseudomonas aeruginosa; assay: Antimicrobial activity against Pseudomonas aeruginosa DSM 1117 after 48 hr by agar dilution method; details: DSM 1117, 48 h; in short: as §1
[6] = tested on: Saccharomyces cerevisiae; assay: Antimicrobial activity against Saccharomyces cerevisiae Diproval 404 after 48 hr by agar dilution method; details: Diproval 404, 48 h; in short: as §2
[7] = tested on: Limosilactobacillus fermentum; assay: Antimicrobial activity against Lactobacillus fermentum DSM 20052 after 48 hr by agar dilution method; details: DSM 20052, 48 h; in short: as §1
[8] = tested on: Enterococcus faecalis; assay: Antimicrobial activity against Enterococcus faecalis DSM 2570 after 48 hr by agar dilution method; details: DSM 2570, 48 h; in short: as §1
[9] = tested on: Bacillus licheniformis; assay: Antimicrobial activity against Bacillus licheniformis DSM 13=ATCC 14580 after 48 hr by agar dilution method; details: DSM 13 = ATCC 14580, 48 h; in short: as §1
[10] = tested on: Aspergillus fumigatus; assay: Antimicrobial activity against Aspergillus fumigatus ATCC 1028 after 48 hr by agar dilution method; details: ATCC 1028, 48 h; in short: as §3
[11] = tested on: Aspergillus flavus; assay: Antimicrobial activity against Aspergillus flavus ATCC 11655 after 48 hr by agar dilution method; details: ATCC 11655, 48 h; in short: as §3
[12] = tested on: Aspergillus niger; assay: Antimicrobial activity against Aspergillus niger ATCC 1040 after 48 hr by agar dilution method; details: ATCC 1040, 48 h; in short: as §3
[13] = tested on: Rhizopus arrhizus; assay: Antimicrobial activity against Rhizopus oryzae ATCC 56536 after 48 hr by agar dilution method; details: ATCC 56536, 48 h; in short: as §3
[14] = tested on: Hanseniaspora osmophila; assay: Antimicrobial activity against Hanseniaspora osmophila CBS 313 after 48 hr by agar dilution method; details: CBS 313, 48 h; in short: as §2
[15] = tested on: Staphylococcus epidermidis; assay: Antimicrobial activity against Staphylococcus epidermidis DSM 1798 after 48 hr by agar dilution method; details: DSM 1798, 48 h; in short: as §1
[16] = tested on: Saccharomyces cerevisiae; assay: Antimicrobial activity against Saccharomyces cerevisiae Diproval 7070 after 48 hr by agar dilution method; details: Diproval 7070, 48 h; in short: as §2
[17] = tested on: Escherichia coli; assay: Antimicrobial activity against Escherichia coli ATCC 35346 after 48 hr by agar dilution method; details: ATCC 35346, 48 h; in short: as §1
[18] = tested on: Candida albicans; assay: Antimicrobial activity against Candida albicans CBS 562 after 48 hr by agar dilution method; details: CBS 562, 48 h; in short: as §2
[19] = tested on: Escherichia coli; assay: Antimicrobial activity against Escherichia coli DSM 682 after 48 hr by agar dilution method; details: DSM 682, 48 h; in short: as §1
[20] = tested on: Hanseniaspora uvarum; assay: Antimicrobial activity against Hanseniaspora uvarum CBS 314 after 48 hr by agar dilution method; details: CBS 314, 48 h; in short: as §2
[21] = tested on: Stutzerimonas stutzeri; assay: Antimicrobial activity against Pseudomonas stutzeri ATCC 962 after 48 hr by agar dilution method; details: ATCC 962, 48 h; in short: as §1
[22] = tested on: Bacillus cereus; assay: Antimicrobial activity against Bacillus cereus DSM 345 after 48 hr by agar dilution method; details: DSM 345, 48 h; in short: as §1
[23] = tested on: Schizosaccharomyces pombe; assay: Antimicrobial activity against Schizosaccharomyces pombe Diproval 106 after 48 hr by agar dilution method; details: Diproval 106, 48 h; in short: as §2
[24] = tested on: Saccharomyces cerevisiae; assay: Antimicrobial activity against Saccharomyces cerevisiae Diproval 9109 after 48 hr by agar dilution method; details: Diproval 9109, 48 h; in short: as §2
[25] = tested on: Saccharomyces cerevisiae; assay: Antimicrobial activity against Saccharomyces cerevisiae Diproval 2439 after 48 hr by agar dilution method; details: Diproval 2439, 48 h; in short: as §2
[26] = tested on: Saccharomyces cerevisiae; assay: Antimicrobial activity against Saccharomyces cerevisiae Diproval 6073 after 48 hr by agar dilution method; details: Diproval 6073, 48 h; in short: as §2
[27] = tested on: Micrococcus luteus; assay: Antimicrobial activity against Micrococcus luteus DSM 348 after 48 hr by agar dilution method; details: DSM 348, 48 h; in short: as §1
[28] = tested on: Bacillus subtilis; assay: Antimicrobial activity against Bacillus subtilis DSM 345 after 48 hr by agar dilution method; details: DSM 345, 48 h; in short: as §1
[29] = tested on: Saccharomycodes ludwigii; assay: Antimicrobial activity against Saccharomycodes ludwigii Diproval 120 after 48 hr by agar dilution method; details: Diproval 120, 48 h; in short: as §2
[30] = tested on: Lacticaseibacillus casei; assay: Antimicrobial activity against Lactobacillus casei DSM 20011 after 48 hr by agar dilution method; details: DSM 20011, 48 h; in short: as §1
[31] = tested on: Lactiplantibacillus plantarum; assay: Antimicrobial activity against Lactobacillus plantarum DSM 20174 after 48 hr by agar dilution method; details: DSM 20174, 48 h; in short: as §1
[32] = tested on: Hanseniaspora uvarum; assay: Antimicrobial activity against Hanseniaspora uvarum AP23 after 48 hr by agar dilution method; details: Distaam AP23, 48 h; in short: as §2
[33] = tested on: Hanseniaspora vineae; assay: Antimicrobial activity against Hanseniaspora vineae CBS 2171 after 48 hr by agar dilution method; details: CBS 2171, 48 h; in short: as §2
[34] = tested on: Saccharomyces cerevisiae; assay: Antimicrobial activity against Saccharomyces cerevisiae Diproval 8167 after 48 hr by agar dilution method; details: Diproval 8167, 48 h; in short: as §2
[35] = tested on: Setophoma terrestris; assay: Antimicrobial activity against Setophoma terrestris ATCC 11321 after 48 hr by agar dilution method; details: ATCC 11321, 48 h; in short: as §3
[36] = tested on: Penicillium expansum; assay: Antimicrobial activity against Penicillium expansum ATCC 7861 after 48 hr by agar dilution method; details: ATCC 7861, 48 h; in short: as §3

C=C(CCC1(OC)O[C@H]2C[C@H]3[C@@H]4CC[C@H]5C[C@@H](O[C@@H]6O[C@H](CO)[C@H](O[C@@H]7O[C@H](CO)[C@@H](O)[C@H](O[C@@H]8O[C@H](CO)[C@@H](O)[C@H](O)[C@H]8O)[C@H]7O[C@@H]7O[C@H](CO)[C@@H](O)[C@H](O[C@@H]8O[C@H](CO)[C@@H](O)[C@H](O)[C@H]8O)[C@H]7O)[C@H](O)[C@H]6O)[C@H](O)C[C@]5(C)[C@H]4CC[C@]3(C)[C@H]2[C@@H]1C)CO[C@@H]1O[C@H](CO)[C@@H](O)[C@H](O)[C@H]1O (stereo partly specified) [Capsicoside E]
MIC [1]: > 1000 µg/mL
MIC [2]: 1000 µg/mL (≈ 697 µM)
MIC [3]: 50 µg/mL (≈ 34.8 µM)
MIC [4]: 500 µg/mL (≈ 348 µM)
MIC [5]: > 1000 µg/mL
MIC [6]: 50 µg/mL (≈ 34.8 µM)
MIC [7]: 1000 µg/mL (≈ 697 µM)
MIC [8]: > 1000 µg/mL
MIC [9]: > 1000 µg/mL
MIC [10]: > 1000 µg/mL
MIC [11]: > 1000 µg/mL
MIC [12]: > 1000 µg/mL
MIC [13]: 125 µg/mL (≈ 87.1 µM)
MIC [14]: 100 µg/mL (≈ 69.7 µM)
MIC [15]: > 1000 µg/mL
MIC [16]: 50 µg/mL (≈ 34.8 µM)
MIC [17]: 1000 µg/mL (≈ 697 µM)
MIC [18]: 25 µg/mL (≈ 17.4 µM)
MIC [19]: 1000 µg/mL (≈ 697 µM)
MIC [20]: 25 µg/mL (≈ 17.4 µM)
MIC [21]: > 1000 µg/mL
MIC [22]: 1000 µg/mL (≈ 697 µM)
MIC [23]: 100 µg/mL (≈ 69.7 µM)
MIC [24]: 50 µg/mL (≈ 34.8 µM)
MIC [25]: 50 µg/mL (≈ 34.8 µM)
MIC [26]: 50 µg/mL (≈ 34.8 µM)
MIC [27]: > 1000 µg/mL
MIC [28]: > 1000 µg/mL
MIC [29]: 50 µg/mL (≈ 34.8 µM)
MIC [30]: 1000 µg/mL (≈ 697 µM)
MIC [31]: 1000 µg/mL (≈ 697 µM)
MIC [32]: 25 µg/mL (≈ 17.4 µM)
MIC [33]: 50 µg/mL (≈ 34.8 µM)
MIC [34]: 50 µg/mL (≈ 34.8 µM)
MIC [35]: 125 µg/mL (≈ 87.1 µM)
MIC [36]: 1000 µg/mL (≈ 697 µM)
